Measurements from ChEMBL document CHEMBL1828603, “Synthesis, antimicrobial activity and possible mechanism of action of 9-bromo-substituted indolizinoquinoline-5,12-dione derivatives” (2011).
Values after ≈ are worked out from the molar mass of the structure shown. Active and inactive are the calls of the source. The rule behind the calls is not given here.

Key:
[1] = test system: Salmonella enterica subsp. enterica serovar Paratyphi B; assay: Antimicrobial activity against Salmonella paratyphi B CMCC 50094 by two fold microdilution method; type: functional
In short: (§1)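 Two-fold serial dilution in Mueller-Hinton broth, starting at 64 µg/ml. Compound was added as a DMSO solution to bacterial culture at 5 × 10^5 cells/ml, then double-diluted. Plates were incubated overnight at 37 °C and OD600 was read. MIC was taken from at least two independent experiments.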

Escherichia coli [2] = assay: Inhibition of Escherichia coli DNA gyrase supercoiling activity using pHOT1 DNA as substrate at 1 uM after 60 mins by agarose gel electrophoretic analysis
In short: (§2)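 Supercoiling assay with 1 U DNA gyrase (E. coli or S. aureus) and 0.5 µg relaxed pHOT1 DNA in Tris–HCl pH 7.5 buffer (KCl, MgCl2, DTT, spermidine, 1 mM ATP, glycerol, BSA), ± compound, 37 °C for 60 min. Stopped with proteinase K, run on 1% agarose in TAE at 3 V/cm, stained with Gel Red and imaged under UV.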

Streptococcus = assay: Antimicrobial activity against hemolytic Streptococcus Group B CMCC 32210 by two fold microdilution method; type: functional
In short: (§3)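 Two-fold broth microdilution in Mueller-Hinton broth. Compound in DMSO added to bacterial culture at 5 × 10^5 cells/ml, starting at 64 µg/ml, then serially doubled down. Incubated at 37 °C overnight and read as OD600. MIC taken as the minimum inhibitory concentration, obtained in at least two independent experiments.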

Staphylococcus aureus [3] = assay: Antimicrobial activity against methicillin-resistant Staphylococcus aureus isolate 82896 by broth microdilution method; type: functional
In short: (§4)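 MRSA clinical isolates from Guangzhou Liuhuaqiao Hospital, China. Tested by two-fold broth dilution in Mueller-Hinton broth from a top concentration of 64 µg/ml. Compound in DMSO was added to culture at 5 × 10^5 cells/ml and serially halved. Plates were incubated at 37 °C overnight with OD600 read-out. MIC came from ≥2 independent experiments.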

Staphylococcus aureus [4] = assay: Antimicrobial activity against methicillin-resistant Staphylococcus aureus isolate 0441 by broth microdilution method; type: functional; in short: as §4
Staphylococcus aureus [5] = assay: Antimicrobial activity against methicillin-resistant Staphylococcus aureus isolate 82731 by broth microdilution method; type: functional; in short: as §4
Staphylococcus aureus [6] = assay: Antimicrobial activity against methicillin-resistant Staphylococcus aureus isolate 72754 by broth microdilution method; type: functional; in short: as §4
Staphylococcus aureus [7] = assay: Antimicrobial activity against methicillin-resistant Staphylococcus aureus isolate 82924 by broth microdilution method; type: functional; in short: as §4
Staphylococcus aureus [8] = assay: Antimicrobial activity against methicillin-resistant Staphylococcus aureus isolate 7365 by broth microdilution method; type: functional; in short: as §4
Staphylococcus aureus [9] = assay: Ratio of MIC for vancomycin to compound for methicillin-resistant Staphylococcus aureus ATCC 43300 by broth microdilution method; type: functional
Pseudomonas aeruginosa = assay: Antimicrobial activity against Pseudomonas aeruginosa ATCC 27853 by two fold microdilution method; type: functional; in short: as §3
Escherichia coli [10] = assay: Inhibition of Escherichia coli DNA gyrase supercoiling activity using pHOT1 DNA as substrate at 100 uM after 60 mins by agarose gel electrophoretic analysis; in short: as §2
Staphylococcus aureus [11] = assay: Inhibition of Staphylococcus aureus topoisomerase 4 assessed as decatenation of kDNA at 125 uM after 30 mins by electrophoresis
In short: (§5)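 Decatenation assay with 1 U Topo IV and 200 ng catenated kDNA in HEPES–KOH pH 7.6 buffer (potassium glutamate, magnesium acetate, DTT, 1 mM ATP, BSA), 37 °C for 30 min. Stopped with chloroform/iso-amyl alcohol (24:1), then run on 1% agarose gel in TAE at 10 V/cm.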

[12] = target: DNA gyrase (Staphylococcus aureus) (UniProt P0A0K8+P20831); assay: Inhibition of Staphylococcus aureus DNA gyrase supercoiling activity using pHOT1 DNA as substrate at 125 uM after 60 mins by agarose gel electrophoretic analysis; type: protein-complex assay; in short: as §2
Chain of DNA gyrase (Staphylococcus aureus) (P0A0K8 2-644 limits assumed): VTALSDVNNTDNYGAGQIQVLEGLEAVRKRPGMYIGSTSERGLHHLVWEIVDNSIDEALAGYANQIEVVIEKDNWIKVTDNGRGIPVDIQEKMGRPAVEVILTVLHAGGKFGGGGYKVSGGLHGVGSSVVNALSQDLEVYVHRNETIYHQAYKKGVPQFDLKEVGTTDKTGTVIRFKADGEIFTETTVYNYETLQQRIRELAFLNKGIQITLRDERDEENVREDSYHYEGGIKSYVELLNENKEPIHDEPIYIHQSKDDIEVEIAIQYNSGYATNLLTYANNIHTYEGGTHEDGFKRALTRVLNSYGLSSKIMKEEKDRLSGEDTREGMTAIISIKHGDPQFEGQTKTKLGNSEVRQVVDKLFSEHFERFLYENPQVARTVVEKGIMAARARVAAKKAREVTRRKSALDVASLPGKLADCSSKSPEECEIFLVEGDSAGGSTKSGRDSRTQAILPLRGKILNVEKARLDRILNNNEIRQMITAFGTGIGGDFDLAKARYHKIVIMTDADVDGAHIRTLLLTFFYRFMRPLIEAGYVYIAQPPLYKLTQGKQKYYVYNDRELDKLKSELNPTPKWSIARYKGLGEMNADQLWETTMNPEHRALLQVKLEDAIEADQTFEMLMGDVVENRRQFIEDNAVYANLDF
Chain of DNA gyrase (Staphylococcus aureus) (P20831 whole entry partner): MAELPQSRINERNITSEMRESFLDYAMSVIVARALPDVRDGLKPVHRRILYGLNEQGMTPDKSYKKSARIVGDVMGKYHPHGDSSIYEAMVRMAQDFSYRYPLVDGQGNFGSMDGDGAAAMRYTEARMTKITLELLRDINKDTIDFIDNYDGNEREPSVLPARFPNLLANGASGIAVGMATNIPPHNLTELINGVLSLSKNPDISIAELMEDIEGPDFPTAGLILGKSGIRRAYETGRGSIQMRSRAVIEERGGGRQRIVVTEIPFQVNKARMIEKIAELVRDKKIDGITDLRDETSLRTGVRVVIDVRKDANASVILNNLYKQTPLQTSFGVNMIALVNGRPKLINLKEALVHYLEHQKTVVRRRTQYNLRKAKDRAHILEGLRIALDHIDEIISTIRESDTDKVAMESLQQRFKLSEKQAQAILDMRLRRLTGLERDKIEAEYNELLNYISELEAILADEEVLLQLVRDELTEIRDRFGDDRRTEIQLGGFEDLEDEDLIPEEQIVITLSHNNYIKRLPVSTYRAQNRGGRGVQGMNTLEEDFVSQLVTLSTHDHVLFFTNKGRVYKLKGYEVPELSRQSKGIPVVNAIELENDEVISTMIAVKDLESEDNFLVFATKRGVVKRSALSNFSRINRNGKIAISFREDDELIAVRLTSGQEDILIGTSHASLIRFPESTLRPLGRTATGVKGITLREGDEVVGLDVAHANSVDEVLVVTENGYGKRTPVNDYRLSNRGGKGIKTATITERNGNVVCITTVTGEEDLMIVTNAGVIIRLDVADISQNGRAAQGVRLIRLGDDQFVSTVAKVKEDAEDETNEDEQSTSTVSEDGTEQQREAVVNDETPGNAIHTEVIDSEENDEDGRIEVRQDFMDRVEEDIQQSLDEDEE

Enterococcus faecalis = assay: Antimicrobial activity against Enterococcus faecalis ATCC 29212 by two fold microdilution method; type: functional; in short: as §3
Staphylococcus aureus [13] = assay: Antimicrobial activity against methicillin-resistant Staphylococcus aureus isolate 071843 by broth microdilution method; type: functional; in short: as §4
Escherichia coli [14] = assay: Antimicrobial activity against Escherichia coli ATCC 25922 by two fold microdilution method; type: functional; in short: as §3
Escherichia coli [15] = assay: Inhibition of Escherichia coli topoisomerase 4 assessed as decatenation of kDNA at 25 uM after 30 mins by electrophoresis; in short: as §5
Staphylococcus aureus [16] = assay: Inhibition of Staphylococcus aureus topoisomerase 4-mediated relaxation of supercoiled pBR322 DNA at 25 uM after 30 mins by agarose gel electrophoretic analysis
In short: (§6)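 Relaxation assay with 1 U Topo IV and 0.5 µg supercoiled pBR322 DNA in HEPES–KOH pH 7.6 buffer (potassium glutamate, magnesium acetate, DTT, 1 mM ATP, BSA), 37 °C for 30 min. Stopped with chloroform/iso-amyl alcohol (24:1), then run on 1% agarose gel in TAE at 5 V/cm.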

Staphylococcus aureus [17] = assay: Inhibition of Staphylococcus aureus topoisomerase 4-mediated relaxation of supercoiled pBR322 DNA at 1 uM after 30 mins by agarose gel electrophoretic analysis; in short: as §6
Staphylococcus aureus [18] = assay: Antimicrobial activity against Staphylococcus aureus ATCC 25923 by two fold microdilution method; type: functional; in short: as §1
Staphylococcus aureus [19] = assay: Antimicrobial activity against methicillin-resistant Staphylococcus aureus isolate 071410 by broth microdilution method; type: functional; in short: as §4
Staphylococcus aureus [20] = assay: Antimicrobial activity against methicillin-resistant Staphylococcus aureus isolate 83160 by broth microdilution method; type: functional; in short: as §4
Staphylococcus aureus [21] = assay: Antimicrobial activity against methicillin-resistant Staphylococcus aureus ATCC 43300 by two fold microdilution method; type: functional; in short: as §1
Staphylococcus aureus [22] = assay: Antimicrobial activity against methicillin-resistant Staphylococcus aureus isolate 071429 by broth microdilution method; type: functional; in short: as §4
Escherichia coli [23] = assay: Inhibition of Escherichia coli topoisomerase 4-mediated relaxation of supercoiled pBR322 DNA at 125 uM after 30 mins by agarose gel electrophoretic analysis; in short: as §6
Staphylococcus aureus [24] = assay: Antimicrobial activity against methicillin-resistant Staphylococcus aureus isolate 80754 by broth microdilution method; type: functional; in short: as §4
Candida albicans = assay: Antifungal activity against Candida albicans ATCC 10231 by two fold microdilution method; type: functional
[25] = test system: Staphylococcus epidermidis; assay: Antimicrobial activity against Staphylococcus epidermidis ATCC 12228 by two fold microdilution method; type: functional; in short: as §3

CCOC(=O)c1c2c(n3cc(Br)ccc13)C(=O)c1ncccc1C2=O
MIC [1]: 64 µg/mL (≈ 160 µM) | inhibition (Escherichia coli [2]): 78% | MIC (Streptococcus): 0.031 µg/mL (≈ 0.0777 µM) | MIC (Staphylococcus aureus [3]): 0.032 µg/mL (≈ 0.0802 µM) | MIC (Staphylococcus aureus [4]): 0.032 µg/mL (≈ 0.0802 µM) | MIC (Staphylococcus aureus [5]): 0.016 µg/mL (≈ 0.0401 µM) | MIC (Staphylococcus aureus [6]): 0.016 µg/mL (≈ 0.0401 µM) | MIC (Staphylococcus aureus [7]): 0.032 µg/mL (≈ 0.0802 µM) | MIC (Staphylococcus aureus [8]): 0.063 µg/mL (≈ 0.158 µM) | Ratio (Staphylococcus aureus [9]): 16 | MIC (Pseudomonas aeruginosa): > 64 µg/mL | inhibition (Escherichia coli [10]): 98% | inhibition (Staphylococcus aureus [11]): 84% | inhibition [12]: inactive | MIC (Enterococcus faecalis): 0.016 µg/mL (≈ 0.0401 µM) | MIC (Staphylococcus aureus [13]): 0.016 µg/mL (≈ 0.0401 µM) | MIC (Escherichia coli [14]): > 64 µg/mL | inhibition (Escherichia coli [15]): Active | inhibition (Staphylococcus aureus [16]): Active | inhibition (Staphylococcus aureus [17]): Active | MIC (Staphylococcus aureus [18]): 0.063 µg/mL (≈ 0.158 µM) | MIC (Staphylococcus aureus [19]): 0.032 µg/mL (≈ 0.0802 µM) | MIC (Staphylococcus aureus [20]): 0.016 µg/mL (≈ 0.0401 µM) | MIC (Staphylococcus aureus [21]): 0.063 µg/mL (≈ 0.158 µM) | MIC (Staphylococcus aureus [22]): 0.016 µg/mL (≈ 0.0401 µM) | inhibition (Escherichia coli [23]): inactive | MIC (Staphylococcus aureus [24]): 0.063 µg/mL (≈ 0.158 µM) | MIC (Candida albicans): > 64 µg/mL | MIC [25]: 0.063 µg/mL (≈ 0.158 µM)
